We go through five compounds from PMC6620028 (Cancer cell, 2019).

In data set [1] the test system is OCI-AML2, OCI-AML3, TEX, Z138, HCT-116, HeLa, OC316, SUM159 cells. Description: Growth and viability of leukemia, lymphoma and solid tumor cell lines. The data set is classed as cell-based, human. As to conditions: 72 hr.
Data set [2] concerns AML and other cancers. The following applies: early phase clinical trials against AML and other cancers, ref Arrillaga-Romany et al., 2017, Kline et al., 2016, Stein et al.; cited from earlier work.
For data set [3], the system named is normal hematopoietic cells. Description: Effect on normal hematopoietic cells. The following applies: 72 hr.
Data set [4] deals with T1, human ClpP (recombinant WT) (Homo sapiens, UniProt Q16740). The data set can be described thus: ClpP FITC-casein degradation, cell-free fluorescence assay. Format: biochemical. The following applies: positive cooperativity.
The target of data set [5] is T1, human ClpP (recombinant WT). Description: ClpP AC-WLA-AMC fluorogenic peptide cleavage assay. Format: biochemical. The following applies: read-out: EC50, ClpP cleavage of AC-WLA-AMC; without ClpX.
For data set [6] the target is unchanged. Description: ClpP Ac-Phe-hArg-Leu-ACC fluorogenic peptide cleavage assay. Format: biochemical. The following applies: read-out: EC50, ClpP cleavage of Ac-Phe-hArg-Leu-ACC; without ClpX.
Data set [7] has the same target. Description: ClpP Clptide fluorogenic peptide cleavage assay. The data set is classed as biochemical. The following applies: read-out: EC50, ClpP cleavage of FAPHMALVPC (Clptide); without ClpX.
The subject of data set [8] is primary AML patient samples. Description: Apoptosis in primary AML patient samples. As to conditions: 72 hr; including high risk cytogenetics and molecular mutations. The data set is classed as cell-based, human.
The test system of data set [9] is CLPP+/+ T-REx HEK293 cells. The data set can be described thus: Alamar blue viability, CLPP+/+ T-REx HEK293. The following applies: T-REx HEK293, 72 hr. Format: cell-based, human. Background: The colour change of resazurin is a common sign of viable cells or microbes.
For data set [10], the system named is CLPP-/- T-REx HEK293 cells. The data set can be described thus: Alamar blue viability, CLPP-/- T-REx HEK293. Format: cell-based, human. The following applies: T-REx HEK293, 72 hr.
For data set [11], the system named is ONC201-resistant Z138 cells (ONC-R Z138). Description: Growth and viability, ONC201-resistant Z138. As to conditions: ONC-R Z138 compared with parental Z138. Format: cell-based, human.
In data set [12] the target is recombinant D190A ClpP (Homo sapiens, UniProt Q16740, D190A). The data set can be described thus: D190A ClpP enzymatic assays. Format: biochemical. As to conditions: peptide or protein substrates.
The target of data set [13] is endogenous ClpP in OCI-AML2 (Homo sapiens, UniProt Q16740). The data set can be described thus: Cellular thermal shift assay. The data set is classed as cell-based. As to conditions: at concentrations associated with activation in the enzymatic assays.
For data set [14], the target named is ClpP (Homo sapiens, UniProt Q16740). The data set can be described thus: Gel-based α-casein degradation assay. Format: biochemical. The following applies: 3 hr, without ClpX.
In data set [15] the test system is Z138 cells with WT ClpP overexpression. Description: Z138 xenograft with WT ClpP overexpression. The data set is classed as in vivo, NSG mice. As to conditions: ONC212 50 mg/kg every other day, oral gavage, WT ClpP group. In a few lines:
(§1)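 Female NSG mice (n = 7 per group) received two million luciferase-labelled Z138 cells transfected with a WT or D190A mutant CLPP-overexpressing vector. Engraftment was confirmed by bioluminescence imaging on day 9 post-transplantation. Test compound (50 mg/kg) or water vehicle was then given by oral gavage every other day until moribund. Tumour burden was followed weekly by IVIS luminescence until day 31, and survival was recorded.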

Data set [16] concerns Z138 cells with D190A ClpP overexpression. The data set can be described thus: Z138 xenograft with D190A ClpP overexpression. The data set is classed as in vivo, NSG mice. The following applies: ONC212 50 mg/kg every other day, oral gavage; D190A ClpP group. The essentials:
as §1

Data set [17] has as its system OCI-AML2 cells. Description: Alamar blue viability assay, OCI-AML2. As to conditions: read-out: IC50, growth and viability, OCI-AML2, 72-hr exposure. Format: cell-based, human.

T1 sequence (Q16740 57-277): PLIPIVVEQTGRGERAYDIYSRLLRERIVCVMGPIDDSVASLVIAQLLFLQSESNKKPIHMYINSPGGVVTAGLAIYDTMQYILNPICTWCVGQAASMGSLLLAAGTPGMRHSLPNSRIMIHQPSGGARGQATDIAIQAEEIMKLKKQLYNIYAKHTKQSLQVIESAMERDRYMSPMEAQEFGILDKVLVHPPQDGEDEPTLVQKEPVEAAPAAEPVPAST
recombinant D190A ClpP, sequence (Q16740 57-277 D190A): as the sequence (Q16740 57-277) above, with D134A counted along it
ClpP, sequence (Q16740 57-277): as the sequence (Q16740 57-277) above
endogenous ClpP in OCI-AML2, sequence (Q16740 57-277): as above

With `Cc1ccccc1CN1C(=O)C2=C(CCN(Cc3ccccc3)C2)N2CCN=C12` [ONC201], the “IC50 values, growth and viability” value in data set [1] is recorded as “low micromolar”. In addition, the “Serious adverse events in clinical trials” value in [2] is listed as “without serious adverse events reported yet”. In [3], the “Effect on normal hematopoietic cells” value was “had little effect”.

In the case of `O=C1C2=C(CCN(Cc3ccccc3)C2)N2CCN=C2N1Cc1ccc(C(F)(F)F)cc1` [ONC212], the “Hill coefficient (FITC-casein data)” value in [4] was 4.98 ± 0.47. For the same compound, the values for the EC50 in [5], in data set [6] and in data set [7] were 0.18 µM, 0.37 µM and 3.37 µM, respectively. In data set [1], the “IC50 values, growth and viability” value is recorded as “nanomolar range”. Moreover, the “Apoptosis in primary AML patient samples” value in [8] is recorded as “induced apoptosis”. The “Growth and viability of CLPP+/+ cells” value in [9] is “reduced the growth and viability”. For the same compound, in data set [10], the “Growth and viability of CLPP-/- cells” value is recorded as “but not CLPP^−/− cells”. Also, in data set [11], the “Growth and viability / sensitivity of ONC201-resistant Z138 cells” value (“Growth and viability / sensitivity” for short) is reported as “cross-resistant”. For the same compound, the “Activation of proteolytic activity of D190A ClpP” value in data set [12] is listed as “could not activate proteolytic activity”. Further, in [13], the “Binding of endogenous ClpP in cells (CETSA)” value is listed as “bound endogenous ClpP”. Also, in data set [14], the “Degradation of α-casein by ClpP (SDS-PAGE)” value is “induced cleavage of α-casein without the need for ClpX”. The “Tumor burden (luciferase, IVIS imaging)” value in data set [15] was “significantly reduced”. Also, the Median survival in data set [15] (vehicle 49 days) came to 55 days. Moreover, the “Tumor burden / anti-tumor activity (luciferase, IVIS imaging)” value in data set [16] was “no discernable anti-tumor activity”. Further, in [3], the “Effect on normal hematopoietic cells” value was “had little effect”.

For the compound `COc1cccc2c1C(=O)c1c(O)c3c(c(O)c1C2=O)C[C@@](O)(C(=O)CO)C[C@@H]3O[C@H]1C[C@H](N)[C@H](O)[C@H](C)O1` [adriamycin], the “Growth and viability / sensitivity” value in data set [11] was “retained similar sensitivity”.

As to `CC[C@]1(O)C[C@H]2CN(CCc3c([nH]c4ccccc34)[C@@](C(=O)OC)(c3cc4c(cc3OC)N(C=O)[C@H]3[C@@](O)(C(=O)OC)[C@H](OC(C)=O)[C@]5(CC)C=CCN6CC[C@]43[C@@H]65)C2)C1` [vincristine], the “Growth and viability / sensitivity” value in data set [11] is listed as “retained similar sensitivity”.

Regarding Acyldepsipeptide 1 [ADEP1], the IC50 in data set [17] worked out at 50 µM.

A word on the EC50: it is the concentration needed to bring the measured effect to its halfway point. By IC50 is commonly meant the concentration that gives 50% inhibition.
